Reference: PMC10172704 (Poultry Science, 2023)
Ends that are not written are not given here.

What was measured:
Assay in all cases: Microdilution broth MIC/MBC
Conditions in all cases: synthesized identified peptides
E. coli TISTR 780 = assay type: cell-based
In short: (§1)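 Broth microdilution per CLSI guideline, modified. Strains grown 18 h on tryptic soy agar, adjusted to 0.5 McFarland, then diluted in 0.85% NaCl to about 5 × 10^5 CFU/mL final. Suspension mixed with test compound in microplate wells and incubated 37°C, 18 h. Growth inhibition read at 600 nm. Positive control: 20 µg/mL kanamycin. Experiments done 3 times.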

B. cereus DMST 5040 = assay type: cell-based, Bacillus cereus
In short: as §1

S. Typhimurium TISTR 292 = assay type: cell-based, Salmonella typhimurium
In short: as §1

S. aureus ATCC 29213 = assay type: cell-based, Staphylococcus aureus
In short: as §1

Sequence	MIC (E. coli TISTR 780)	MIC (B. cereus DMST 5040)	MIC (S. Typhimurium TISTR 292)	MIC (S. aureus ATCC 29213)
CASALLGA [CASALLGA]	>4 mM	4 mM	4 mM	4 mM
HAAHTTGLGGPF [HAAHTTGLGGPF]	>4 mM	>4 mM	>4 mM	>4 mM
KGGDLGLFEPTL [KGGDLGLFEPTL]	>4 mM	2 mM	2 mM	2 mM
KVLPLPFGGRSPGGGA [KVLPLPFGGRSPGGGA]	>4 mM	>4 mM	>4 mM	>4 mM
VTLKVPGVTL [VTLKVPGVTL]	>4 mM	>4 mM	>4 mM	>4 mM
